Experimental data: ChEMBL document CHEMBL4334471, “Discovery of 1,8-disubstituted-[1,2,3]triazolo[4,5-c]quinoline derivatives as a new class of Hippo signaling pathway inhibitors” (Bioorg Med Chem Lett, 2019)

Columns and labels:
[1] = biological target: Ribosomal protein S6 kinase alpha-4 (Homo sapiens) (UniProt O75676); assay: Inhibition of recombinant human MSK2 (2 to end residues) assessed as residual activity at 10 uM using GRPRTSSFAEGKK as substrate incubated for 40 mins in presence of [gamma-33ATP by scintillation counting based radiometry assay relative to control
Sequence of Ribosomal protein S6 kinase alpha-4 (Homo sapiens) (O75676 whole entry, looked up): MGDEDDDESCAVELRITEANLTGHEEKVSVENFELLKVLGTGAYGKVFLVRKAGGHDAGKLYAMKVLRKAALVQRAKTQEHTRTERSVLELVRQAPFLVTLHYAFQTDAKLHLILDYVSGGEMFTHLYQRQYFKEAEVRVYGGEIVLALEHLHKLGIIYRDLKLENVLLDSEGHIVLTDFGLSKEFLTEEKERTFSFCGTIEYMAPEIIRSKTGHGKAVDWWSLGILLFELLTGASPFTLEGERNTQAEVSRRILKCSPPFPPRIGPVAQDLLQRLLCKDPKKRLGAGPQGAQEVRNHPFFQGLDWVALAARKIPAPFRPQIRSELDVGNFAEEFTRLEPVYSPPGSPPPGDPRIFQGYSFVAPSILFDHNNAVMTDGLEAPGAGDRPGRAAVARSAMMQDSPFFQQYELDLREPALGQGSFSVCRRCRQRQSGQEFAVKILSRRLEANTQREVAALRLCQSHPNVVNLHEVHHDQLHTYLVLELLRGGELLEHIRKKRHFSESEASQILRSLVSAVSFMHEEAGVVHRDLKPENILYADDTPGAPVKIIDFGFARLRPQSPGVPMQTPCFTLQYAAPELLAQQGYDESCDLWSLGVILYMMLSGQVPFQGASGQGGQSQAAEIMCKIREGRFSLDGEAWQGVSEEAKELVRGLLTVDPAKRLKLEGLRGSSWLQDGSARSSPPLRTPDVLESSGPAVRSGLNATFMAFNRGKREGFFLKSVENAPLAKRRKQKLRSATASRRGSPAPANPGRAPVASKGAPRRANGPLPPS

[2] = tested on: Tyrosine-protein kinase Blk (Homo sapiens), P51451 [UNDEFINED MUTATION]; assay: Inhibition of recombinant full length human BLK M287V mutant assessed as residual activity at 10 uM using poly(Glu, Tyr) 4:1 as substrate incubated for 40 mins in presence of [gamma-33ATP] by scintillation counting based radiometry assay relative to control
[3] = biological target: Cyclin-dependent kinase 13/Cyclin-K (Homo sapiens) (UniProt Q14004+O75909); assay: Inhibition of recombinant full length human CDK13/cyclinK assessed as residual activity at 10 uM using RSRSRSRSRSRSR as substrate incubated for 40 mins in presence of [gamma-33ATP] by scintillation counting based radiometry assay relative to control; format: protein-complex assay
[4] = biological target: Insulin receptor (Homo sapiens) (UniProt P06213); assay: Inhibition of human IR activated (1005 to 1310 residues) assessed as residual activity at 10 uM using KKSRGDYMTMQIG as substrate after 40 mins by [gamma-33ATP] radiometric assay relative to control
[5] = biological target: Serine/threonine-protein kinase LATS1 (Homo sapiens, UniProt O95835); assay: Binding affinity to recombinant human LATS1 (Q678 to V1130 residues) expressed in bacterial expression system assessed as dissociation constant by Kinomescan method
In short: (§1)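 KINOMEscan competition binding assay. Kinase bound at each concentration of test compound was quantified by qPCR and plotted against log10 compound concentration to derive Kd.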

[6] = biological target: Ephrin type-A receptor 2 (Homo sapiens) (UniProt P29317); assay: Inhibition of recombinant human EphA2 (596 to 900 residues) assessed as residual activity at 10 uM using poly(Glu, Tyr) 4:1 as substrate at 40 mins in presence of [gamma-33ATP] by scintillation counting based radiometry assay relative to control
Sequence of Ephrin type-A receptor 2 (Homo sapiens) (P29317 whole entry, the tested form may be a part): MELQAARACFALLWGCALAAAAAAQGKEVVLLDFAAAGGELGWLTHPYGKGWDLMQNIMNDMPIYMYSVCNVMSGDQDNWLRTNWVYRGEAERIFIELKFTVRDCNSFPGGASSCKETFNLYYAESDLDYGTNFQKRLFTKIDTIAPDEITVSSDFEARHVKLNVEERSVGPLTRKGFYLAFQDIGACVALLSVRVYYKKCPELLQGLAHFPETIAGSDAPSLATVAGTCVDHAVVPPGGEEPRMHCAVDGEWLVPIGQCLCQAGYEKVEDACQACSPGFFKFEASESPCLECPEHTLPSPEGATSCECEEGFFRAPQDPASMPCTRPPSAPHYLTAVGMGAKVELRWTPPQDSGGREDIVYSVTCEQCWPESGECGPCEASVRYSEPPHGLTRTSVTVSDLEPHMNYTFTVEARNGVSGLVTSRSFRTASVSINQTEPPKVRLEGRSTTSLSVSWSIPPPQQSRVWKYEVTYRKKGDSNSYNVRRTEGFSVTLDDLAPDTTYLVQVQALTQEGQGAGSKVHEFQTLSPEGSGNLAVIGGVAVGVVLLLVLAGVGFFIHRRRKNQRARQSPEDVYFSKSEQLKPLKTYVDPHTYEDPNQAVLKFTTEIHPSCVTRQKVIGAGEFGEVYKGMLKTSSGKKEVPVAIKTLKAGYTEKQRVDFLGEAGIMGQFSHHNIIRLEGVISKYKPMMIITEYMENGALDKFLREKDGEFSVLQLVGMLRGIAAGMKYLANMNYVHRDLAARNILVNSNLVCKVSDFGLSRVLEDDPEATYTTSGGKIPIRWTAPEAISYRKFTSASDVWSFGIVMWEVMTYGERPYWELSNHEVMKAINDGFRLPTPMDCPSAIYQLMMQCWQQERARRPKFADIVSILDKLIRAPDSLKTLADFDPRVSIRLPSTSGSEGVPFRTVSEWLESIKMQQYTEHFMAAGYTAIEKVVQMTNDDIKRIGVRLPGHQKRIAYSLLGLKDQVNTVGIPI

[7] = biological target: Ephrin type-B receptor 1 (Homo sapiens) (UniProt P54762); assay: Inhibition of recombinant human EphB1 (564 to end residues) assessed as residual activity at 10 uM using KVEKIGEGTYGVVYK as substrate at 40 mins in presence of [gamma-33ATP] by scintillation counting based radiometry assay relative to control
[8] = tested on: PI3-kinase p110-alpha/p85-alpha (Homo sapiens), P27986+P42336 [E545K]; assay: Inhibition of recombinant full-length human PI3K p110/p85 E545K mutant assessed as residual activity at 10 uM using phosphatidylinositol-4, 5-bisphosphate as substrate incubated for 40 mins in presence of [gamma33P]ATP by scintillation counting based radiometry assay relative to control
[9] = biological target: Mitogen-activated protein kinase kinase kinase kinase 2 (Homo sapiens) (UniProt Q12851); assay: Inhibition of recombinant human GCK (1 to 473 residues) assessed as residual activity at 10 uM using myelin basic protein as substrate at 40 mins in presence of [gamma-33ATP] by scintillation counting based radiometry assay relative to control
[10] = biological target: Insulin-like growth factor 1 receptor (Homo sapiens) (UniProt P08069); assay: Inhibition of human IGF1R (959 to end residues) assessed as residual activity at 10 uM using KKKSPGEYVNIEFGF as substrate after 40 mins by [gamma-33ATP] radiometric assay relative to control
[11] = biological target: Ephrin type-B receptor 3 (Homo sapiens) (UniProt P54753); assay: Inhibition of recombinant human EphB3 (599 to 920 residues) assessed as residual activity at 10 uM using poly(Glu, Tyr) 4:1 as substrate at 40 mins in presence of [gamma-33ATP] by scintillation counting based radiometry assay relative to control
[12] = biological target: Tyrosine-protein kinase ZAP-70 (Homo sapiens) (UniProt P43403); assay: Inhibition of recombinant full length human ZAP70 assessed as residual activity at 10 uM using poly(Glu, Tyr) 4:1 as substrate incubated for 40 mins in presence of [gamma33P]ATP by scintillation counting based radiometry assay relative to control
Sequence of Tyrosine-protein kinase ZAP-70 (Homo sapiens) (P43403 whole entry): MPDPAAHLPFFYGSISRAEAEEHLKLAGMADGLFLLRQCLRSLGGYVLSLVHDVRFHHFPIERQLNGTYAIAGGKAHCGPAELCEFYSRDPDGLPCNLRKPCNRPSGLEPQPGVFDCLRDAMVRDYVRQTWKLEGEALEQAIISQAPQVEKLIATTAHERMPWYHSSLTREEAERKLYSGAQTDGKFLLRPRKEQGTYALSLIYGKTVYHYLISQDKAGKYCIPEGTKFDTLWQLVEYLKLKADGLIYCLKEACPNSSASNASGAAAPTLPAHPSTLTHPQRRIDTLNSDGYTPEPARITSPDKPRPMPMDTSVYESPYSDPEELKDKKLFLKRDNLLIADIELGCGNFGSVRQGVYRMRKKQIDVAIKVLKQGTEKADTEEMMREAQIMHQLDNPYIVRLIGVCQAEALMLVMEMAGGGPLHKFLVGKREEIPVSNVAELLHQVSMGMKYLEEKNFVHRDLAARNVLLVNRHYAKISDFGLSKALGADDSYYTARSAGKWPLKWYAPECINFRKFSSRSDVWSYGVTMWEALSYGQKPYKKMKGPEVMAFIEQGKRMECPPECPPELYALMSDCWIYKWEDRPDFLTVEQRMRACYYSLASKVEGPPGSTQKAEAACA

[13] = biological target: TGF-beta receptor type-2 (Homo sapiens) (UniProt P37173); assay: Inhibition of recombinant human TGFBR2 (188 to end residues) assessed as residual activity at 10 uM using myelin basic protein as substrate incubated for 120 mins in presence of [gamma33P]ATP by scintillation counting based radiometry assay relative to control
[14] = biological target: Cyclin-dependent kinase 2/cyclin E1 (Homo sapiens) (UniProt P24864+P24941); assay: Inhibition of recombinant full length human CDK2/CyclinE assessed as residual activity at 10 uM using Histone H1 as substrate incubated for 40 mins in presence of [gamma-33ATP] by scintillation counting based radiometry assay relative to control; format: protein-complex assay
Homo sapiens = organism: Homo sapiens; assay: Inhibition of recombinant human BRSK2 S251I mutant (2 to end residues) assessed as residual activity at 10 uM using KKLNRTLSFAEPG substrate incubated for 40 mins in presence of [gamma-33ATP] by scintillation counting based radiometry assay relative to control
[15] = biological target: Myosin-IIIb (Homo sapiens) (UniProt Q8WXR4); assay: Inhibition of recombinant human MYO3B (1 to 306 residues) assessed as residual activity at 10 uM using RLGRDKYKTLRQI as substrate measured after 40 mins in presence of [gamma33P]ATP by scintillation counting based radiometry assay relative to control
[16] = biological target: Cytoplasmic tyrosine-protein kinase BMX (Homo sapiens) (UniProt P51813); assay: Inhibition of recombinant full length human BMX assessed as residual activity at 10 uM using poly(Glu, Tyr) 4:1 as substrate incubated for 40 mins in presence of [gamma-33ATP] by scintillation counting based radiometry assay relative to control
[17] = biological target: Cyclin-dependent kinase 1/cyclin B1 (Homo sapiens) (UniProt P06493+P14635); assay: Inhibition of recombinant full length human CDK1/CyclinB assessed as residual activity at 10 uM using Histone H1 as substrate incubated for 40 mins in presence of [gamma-33ATP] by scintillation counting based radiometry assay relative to control; format: protein-complex assay
[18] = biological target: Mitogen-activated protein kinase 10 (Homo sapiens) (UniProt P53779); assay: Inhibition of human JNK3 assessed as residual activity at 10 uM using peptide as substrate after 40 mins by [gamma-33ATP] radiometric assay relative to control
Sequence of Mitogen-activated protein kinase 10 (Homo sapiens) (P53779 whole entry, the tested form may be a part): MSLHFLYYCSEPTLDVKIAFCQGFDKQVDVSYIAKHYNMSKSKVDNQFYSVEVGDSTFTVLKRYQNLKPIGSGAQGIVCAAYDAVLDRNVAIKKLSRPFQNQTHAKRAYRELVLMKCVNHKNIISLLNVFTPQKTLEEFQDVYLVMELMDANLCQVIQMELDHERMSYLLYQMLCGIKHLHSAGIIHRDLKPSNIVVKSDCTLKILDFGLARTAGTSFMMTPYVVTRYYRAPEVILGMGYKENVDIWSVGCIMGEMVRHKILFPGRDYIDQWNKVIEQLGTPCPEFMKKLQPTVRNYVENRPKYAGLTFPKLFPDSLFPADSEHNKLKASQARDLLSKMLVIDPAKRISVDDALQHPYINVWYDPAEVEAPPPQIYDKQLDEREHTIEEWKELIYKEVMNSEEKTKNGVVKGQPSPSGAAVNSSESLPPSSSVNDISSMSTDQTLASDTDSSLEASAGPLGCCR

[19] = biological target: Serine/threonine-protein kinase PLK2 (Homo sapiens) (UniProt Q9NYY3); assay: Inhibition of recombinant human SNK (65 to 409 residues) assessed as residual activity at 10 uM using casein as substrate incubated for 40 mins in presence of [gamma33P]ATP by scintillation counting based radiometry assay relative to control
Sequence of Serine/threonine-protein kinase PLK2 (Homo sapiens) (Q9NYY3 whole entry, looked up, the tested form may be a part): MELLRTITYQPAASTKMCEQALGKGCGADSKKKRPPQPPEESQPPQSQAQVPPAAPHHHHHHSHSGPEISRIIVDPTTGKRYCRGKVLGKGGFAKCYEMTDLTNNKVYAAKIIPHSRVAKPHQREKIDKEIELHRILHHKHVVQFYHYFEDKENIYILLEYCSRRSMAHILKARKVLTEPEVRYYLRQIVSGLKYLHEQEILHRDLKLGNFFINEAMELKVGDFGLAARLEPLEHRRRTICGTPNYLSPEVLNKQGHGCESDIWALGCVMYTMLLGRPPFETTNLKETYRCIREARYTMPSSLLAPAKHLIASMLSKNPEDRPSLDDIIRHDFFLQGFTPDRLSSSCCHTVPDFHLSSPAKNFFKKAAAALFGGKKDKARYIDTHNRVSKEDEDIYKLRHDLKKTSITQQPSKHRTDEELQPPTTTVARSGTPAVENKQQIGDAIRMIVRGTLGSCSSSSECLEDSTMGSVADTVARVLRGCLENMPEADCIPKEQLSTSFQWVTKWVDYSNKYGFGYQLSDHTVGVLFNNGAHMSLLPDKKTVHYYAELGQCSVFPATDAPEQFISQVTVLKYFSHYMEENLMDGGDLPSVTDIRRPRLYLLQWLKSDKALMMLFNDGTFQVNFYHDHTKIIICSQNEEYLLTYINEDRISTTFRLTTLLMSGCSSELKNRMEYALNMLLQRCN

[20] = biological target: Serine/threonine-protein kinase LATS2 (Homo sapiens, UniProt Q9NRM7); assay: Binding affinity to wild-type human partial length LATS2 (Q641 to V1088 residues) expressed in mammalian expression system assessed as dissociation constant by Kinomescan method; in short: as §1
Sequence of Serine/threonine-protein kinase LATS2 (Q9NRM7 whole entry, the tested form may be a part): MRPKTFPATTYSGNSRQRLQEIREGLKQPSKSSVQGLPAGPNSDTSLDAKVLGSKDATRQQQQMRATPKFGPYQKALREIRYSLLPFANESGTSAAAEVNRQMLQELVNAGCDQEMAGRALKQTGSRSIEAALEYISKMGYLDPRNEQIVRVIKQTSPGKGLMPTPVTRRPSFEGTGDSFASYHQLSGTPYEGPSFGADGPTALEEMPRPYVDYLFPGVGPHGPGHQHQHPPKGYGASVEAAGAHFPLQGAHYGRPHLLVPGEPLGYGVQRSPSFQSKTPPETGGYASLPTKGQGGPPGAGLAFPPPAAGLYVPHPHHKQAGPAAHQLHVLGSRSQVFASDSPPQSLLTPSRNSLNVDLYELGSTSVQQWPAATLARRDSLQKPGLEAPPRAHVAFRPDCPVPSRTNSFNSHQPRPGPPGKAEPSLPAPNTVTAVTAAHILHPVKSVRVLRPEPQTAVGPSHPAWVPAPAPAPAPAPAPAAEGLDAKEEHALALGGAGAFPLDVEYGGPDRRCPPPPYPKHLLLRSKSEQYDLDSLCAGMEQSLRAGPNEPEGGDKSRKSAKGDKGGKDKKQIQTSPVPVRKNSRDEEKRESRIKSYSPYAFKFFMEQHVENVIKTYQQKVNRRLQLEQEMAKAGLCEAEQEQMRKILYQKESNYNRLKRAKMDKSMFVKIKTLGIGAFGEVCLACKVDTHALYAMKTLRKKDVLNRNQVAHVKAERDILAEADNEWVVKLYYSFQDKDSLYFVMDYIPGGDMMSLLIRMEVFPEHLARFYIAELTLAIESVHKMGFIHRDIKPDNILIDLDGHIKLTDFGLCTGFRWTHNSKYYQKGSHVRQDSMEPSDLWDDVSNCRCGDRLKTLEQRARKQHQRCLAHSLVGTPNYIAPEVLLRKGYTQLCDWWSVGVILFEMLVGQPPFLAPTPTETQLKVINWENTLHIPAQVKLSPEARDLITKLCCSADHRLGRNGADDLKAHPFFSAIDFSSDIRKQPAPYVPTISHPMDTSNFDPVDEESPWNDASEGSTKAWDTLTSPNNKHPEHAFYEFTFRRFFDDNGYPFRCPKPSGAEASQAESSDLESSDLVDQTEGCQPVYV

C[C@@H](c1ccccc1)n1nnc2cnc3ccc(-c4cnc5[nH]ccc5c4)cc3c21 showed an Activity [1] of 58%, an Activity [2] of 8% and an Activity [3] of 84%. For the same molecule, the Activity [4] was 62%, the Kd [5] was greater than 10 µM and the Activity [6] was 68%. It also gave an Activity [7] of 152%, an Activity [8] of 2% and an Activity [9] of 75%. It also gave an Activity [10] of 50%, an Activity [11] of 123% and an Activity [12] of 150%. For the same molecule, the Activity [13] was 87%, the Activity [14] was 72% and the Activity (Homo sapiens) was 77%. The Activity [15] was 73%, the Activity [16] was 44% and the Activity [17] was 63%. It also gave an Activity [18] of 47%, an Activity [19] of 90% and a Kd [20] greater than 10 µM.
